Experimental data published in ChEMBL document CHEMBL1139431, “Synthesis of both enantiomers of hydroxypipecolic acid derivatives equivalent to 5-azapyranuronic acids and evaluation of their inhibitory activities against glycosidases” (Bioorg Med Chem, 2008).

Legend:
Bos taurus = species: Bos taurus; assay: Inhibition of bovine liver beta-glucuronidase at 1000 uM
In short: (§1)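 Enzyme from bovine liver, run at pH 5.0. A p-nitrophenyl glycoside substrate (2 mM) is used in a 1 mL reaction with an appropriate amount of enzyme. Termination is by 2 mL of 400 mM Na₂CO₃, with spectrophotometric detection of liberated p-nitrophenol at 400 nm.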

Escherichia coli = assay: Inhibition of Escherichia coli beta-glucuronidase at 1000 uM
In short: (§2)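 E. coli β-glucuronidase assayed at pH 6.8 in a 1 mL mixture containing 2 mM p-nitrophenyl glycoside substrate and an appropriate amount of enzyme. The reaction is stopped with 2 mL of 400 mM Na₂CO₃, and released p-nitrophenol is read at 400 nm.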

[1] = Inhibition of bovine kidney beta-N-acetylglucosaminidase at 1000 uM; assay type: functional; conditions: Bos taurus
In short: (§3)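 β-N-Acetylglucosaminidase from bovine kidney, pH 4.5. The substrate is a p-nitrophenyl glycoside at 2 mM, with an appropriate amount of enzyme in a 1 mL mixture. The reaction is quenched with 2 mL of 400 mM Na₂CO₃, and p-nitrophenol is measured at 400 nm.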

[2] = target: T1, Alpha-N-acetylgalactosaminidase (Gallus gallus) (UniProt Q90744); assay: Inhibition of chicken liver alpha-N-acetylgalactosaminidase at 1000 uM
T1 sequence (whole entry): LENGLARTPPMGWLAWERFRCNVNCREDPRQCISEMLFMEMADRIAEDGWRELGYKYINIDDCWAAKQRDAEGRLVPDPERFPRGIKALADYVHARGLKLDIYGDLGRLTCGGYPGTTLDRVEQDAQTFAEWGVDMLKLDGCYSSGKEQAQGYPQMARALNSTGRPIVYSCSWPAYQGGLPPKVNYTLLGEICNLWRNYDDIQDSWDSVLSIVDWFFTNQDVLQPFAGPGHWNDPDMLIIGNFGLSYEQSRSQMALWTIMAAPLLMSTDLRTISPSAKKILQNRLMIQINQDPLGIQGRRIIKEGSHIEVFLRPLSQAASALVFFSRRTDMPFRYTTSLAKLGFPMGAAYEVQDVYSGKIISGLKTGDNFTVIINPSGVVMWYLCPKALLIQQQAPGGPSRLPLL
In short: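 Chicken liver α-N-acetylgalactosaminidase at pH 4.0. The reaction (1 mL) holds 2 mM p-nitrophenyl glycoside and an appropriate amount of enzyme. It is stopped by 2 mL of 400 mM Na₂CO₃, and p-nitrophenol release is quantified at 400 nm.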

[3] = test system: Beta-hexosaminidase (Homo sapiens); assay: Inhibition of human Placental beta-N-acetylglucosaminidase at 1000 uM
[4] = Inhibition of bovine kidney beta-N-acetylglucosaminidase; parameters: species or system Bos taurus; in short: as §3
[5] = target: Beta-hexosaminidase (Homo sapiens); assay: Inhibition of human Placental beta-N-acetylglucosaminidase
[6] = Inhibition of bovine liver beta-glucuronidase; parameters: species or system Bos taurus; in short: as §1
[7] = Inhibition of Escherichia coli beta-glucuronidase; in short: as §2

SMILES: O=C(O)[C@H]1NC[C@H](O)[C@H](O)[C@@H]1O
- inhibition (Bos taurus): 2.1%
- inhibition (Escherichia coli): 0.6%
- inhibition at 1000 µM [1]: 14%
- inhibition [2]: 4.5%
- inhibition [3]: 26%

SMILES: O=C(O)[C@@H]1NCC=C[C@@H]1O
- inhibition (Bos taurus): 10%
- inhibition (Escherichia coli): 0.9%
- inhibition at 1000 µM [1]: 0.8%
- inhibition [2]: 1.3%
- inhibition [3]: 14%

SMILES: O=C(O)[C@@H]1NC[C@@H](O)[C@@H](O)[C@H]1O
- inhibition (Bos taurus): 3.1%
- inhibition (Escherichia coli): 1.3%
- inhibition at 1000 µM [1]: 10%
- inhibition [2]: 8.2%
- inhibition [3]: 26%

SMILES: O=C(O)[C@H]1NC[C@@H](O)[C@H](O)[C@@H]1O
- inhibition (Bos taurus): 20%
- inhibition (Escherichia coli): 1.1%
- inhibition at 1000 µM [1]: 17%
- inhibition [2]: 11%
- inhibition [3]: 42%

SMILES: O=C(O)[C@@H]1NC[C@H](O)[C@@H](O)[C@H]1O
- inhibition (Bos taurus): 6.8%
- inhibition (Escherichia coli): 5.2%
- inhibition at 1000 µM [1]: 27%
- inhibition [2]: 4%
- inhibition [3]: 42%

SMILES: O=C(O)[C@H]1NCC=C[C@H]1O
- inhibition (Bos taurus): 8.6%
- inhibition (Escherichia coli): 3.3%
- inhibition at 1000 µM [1]: 7.3%
- inhibition [2]: 0.2%
- inhibition [3]: 17%

SMILES: O=C(O)[C@H]1NCC=C[C@@H]1O
- inhibition (Bos taurus): 19%
- inhibition (Escherichia coli): 2%
- inhibition at 1000 µM [1]: 58%
- inhibition [2]: 25%
- IC50 [4]: 720 µM
- IC50 [5]: 750 µM
- inhibition [3]: 60%

SMILES: O=C(O)[C@H]1NCCC[C@@H]1O
- inhibition (Bos taurus): 0.89%
- inhibition (Escherichia coli): 31%
- inhibition at 1000 µM [1]: 38%
- inhibition [2]: 5.2%
- inhibition [3]: 36%

SMILES: O=C(O)[C@H]1NC[C@H](O)[C@@H](O)[C@@H]1O
- inhibition (Bos taurus): 95%
- inhibition (Escherichia coli): 72%
- inhibition at 1000 µM [1]: 13%
- inhibition [2]: 0.2%
- IC50 [6]: 70 µM
- IC50 [7]: 215 µM
- Ki [7]: 400 µM
- inhibition [3]: 43%

SMILES: O=C(O)[C@@H]1NC[C@H](O)[C@H](O)[C@H]1O
- inhibition (Bos taurus): 12%
- inhibition (Escherichia coli): 2.6%
- inhibition at 1000 µM [1]: 18%
- inhibition [2]: 4.4%
- inhibition [3]: 39%

SMILES: O=C(O)[C@@H]1NC[C@H](O)[C@@H](O)[C@@H]1O
- inhibition (Bos taurus): 15.8%
- inhibition (Escherichia coli): 4.2%
- inhibition at 1000 µM [1]: 4.4%
- inhibition [2]: 3.4%
- inhibition [3]: 5.4%

SMILES: O=C(O)[C@@H]1NC[C@@H](O)[C@H](O)[C@H]1O
- inhibition (Bos taurus): 2.7%
- inhibition (Escherichia coli): 5.4%
- inhibition at 1000 µM [1]: 11%
- inhibition [2]: 1.3%
- inhibition [3]: 50%

SMILES: O=C(O)[C@H]1NC[C@H](O)[C@@H](O)[C@H]1O
- inhibition (Bos taurus): 87%
- inhibition (Escherichia coli): 21%
- inhibition at 1000 µM [1]: 1.9%
- inhibition [2]: 31%
- IC50 [6]: 86 µM
- inhibition [3]: 2.6%

SMILES: O=C(O)[C@@H]1NC[C@@H](O)[C@H](O)[C@@H]1O
- inhibition (Bos taurus): 7.1%
- inhibition (Escherichia coli): 6.3%
- inhibition at 1000 µM [1]: 0.5%
- inhibition [2]: 10%
- inhibition [3]: 0.8%

SMILES: O=C(O)[C@@H]1NCCC[C@@H]1O
- inhibition (Bos taurus): 15%
- inhibition (Escherichia coli): 23%
- inhibition at 1000 µM [1]: 47%
- inhibition [2]: 3.2%
- inhibition [3]: 46%

SMILES: O=C(O)[C@H]1NC[C@@H](O)[C@H](O)[C@H]1O
- inhibition (Bos taurus): 17.5%
- inhibition (Escherichia coli): 2.6%
- inhibition at 1000 µM [1]: 4.8%
- inhibition [2]: 4.2%
- inhibition [3]: 6.3%

SMILES: O=C(O)[C@@H]1NCCC[C@H]1O
- inhibition (Bos taurus): 0.62%
- inhibition (Escherichia coli): 20%
- inhibition at 1000 µM [1]: 32%
- inhibition [2]: 1.3%
- inhibition [3]: 25%

SMILES: O=C(O)[C@H]1NC[C@H](O)[C@H](O)[C@H]1O
- inhibition (Bos taurus): 8.8%
- inhibition (Escherichia coli): 2.3%
- inhibition at 1000 µM [1]: 5.5%
- inhibition [2]: 21%
- inhibition [3]: 7.6%

SMILES: O=C(O)[C@@H]1NC[C@@H](O)[C@@H](O)[C@@H]1O
- inhibition (Bos taurus): 9.4%
- inhibition (Escherichia coli): 1.2%
- inhibition at 1000 µM [1]: 1.7%
- inhibition [2]: 7.2%
- inhibition [3]: 2.1%

SMILES: O=C(O)[C@H]1NC[C@@H](O)[C@@H](O)[C@@H]1O
- inhibition (Bos taurus): 14%
- inhibition (Escherichia coli): 1%
- inhibition at 1000 µM [1]: 0.5%
- inhibition [2]: 3.8%
- inhibition [3]: 28%

SMILES: O=C(O)[C@@H]1NCC=C[C@H]1O
- inhibition (Bos taurus): 0.2%
- inhibition (Escherichia coli): 0.9%
- inhibition at 1000 µM [1]: 15%
- inhibition [2]: 3.2%
- inhibition [3]: 14%

SMILES: O=C(O)[C@H]1NCCC[C@H]1O
- inhibition (Bos taurus): 0.18%
- inhibition (Escherichia coli): 24%
- inhibition at 1000 µM [1]: 20%
- inhibition [2]: 2.5%
- inhibition [3]: 30%
